{"source": "ChEMBL document CHEMBL4350961", "about": "“Discovery of Pyrrolo[3,2- d]pyrimidin-4-one Derivatives as a New Class of Potent and Cell-Active Inhibitors of P300/CBP-Associated Factor Bromodomain” (J Med Chem, 2019)", "key": {"[1]": {"target": "Cyclin-dependent kinase 1/cyclin B1 (Homo sapiens) (UniProt P06493+P14635)", "experiment": "Inhibition of recombinant full-length human CDK1/cyclinB at 10 uM using histone H1 as substrate measured after 40 mins in presence of [gamma33P]ATP by scintillation counting method", "type": "protein-complex assay"}, "[2]": {"test_system": "Proto-oncogene tyrosine-protein kinase Src (Homo sapiens), P12931 [T341M]", "experiment": "Inhibition of recombinant full-length human Src T341M mutant at 10 uM using GGEEEEYFELVKKKK as substrate measured after 40 mins in presence of [gamma33P]ATP by scintillation counting method"}, "[3]": {"target": "Tyrosine-protein kinase ITK/TSK (Homo sapiens) (UniProt Q08881)", "experiment": "Inhibition of recombinant human ITK (352 to 617 residues) at 10 uM using myelin basic protein as substrate measured after 40 mins in presence of [gamma33P]ATP by scintillation counting method"}, "[4]": {"target": "Focal adhesion kinase 1 (Homo sapiens) (UniProt Q05397)", "experiment": "Inhibition of recombinant human FAK (411 to 686 residues) at 10 uM using EEEEYEEEEEEYYIIEEEEEEYEEEEEEYYEEEEEEKKKK as substrate measured after 40 mins in presence of [gamma33P]ATP by scintillation counting method"}, "[5]": {"target": "SWI/SNF-related matrix-associated actin-dependent regulator of chromatin subfamily A member 4 (Homo sapiens) (UniProt P51532)", "sequence (P51532 whole entry, the tested form may be a part)": "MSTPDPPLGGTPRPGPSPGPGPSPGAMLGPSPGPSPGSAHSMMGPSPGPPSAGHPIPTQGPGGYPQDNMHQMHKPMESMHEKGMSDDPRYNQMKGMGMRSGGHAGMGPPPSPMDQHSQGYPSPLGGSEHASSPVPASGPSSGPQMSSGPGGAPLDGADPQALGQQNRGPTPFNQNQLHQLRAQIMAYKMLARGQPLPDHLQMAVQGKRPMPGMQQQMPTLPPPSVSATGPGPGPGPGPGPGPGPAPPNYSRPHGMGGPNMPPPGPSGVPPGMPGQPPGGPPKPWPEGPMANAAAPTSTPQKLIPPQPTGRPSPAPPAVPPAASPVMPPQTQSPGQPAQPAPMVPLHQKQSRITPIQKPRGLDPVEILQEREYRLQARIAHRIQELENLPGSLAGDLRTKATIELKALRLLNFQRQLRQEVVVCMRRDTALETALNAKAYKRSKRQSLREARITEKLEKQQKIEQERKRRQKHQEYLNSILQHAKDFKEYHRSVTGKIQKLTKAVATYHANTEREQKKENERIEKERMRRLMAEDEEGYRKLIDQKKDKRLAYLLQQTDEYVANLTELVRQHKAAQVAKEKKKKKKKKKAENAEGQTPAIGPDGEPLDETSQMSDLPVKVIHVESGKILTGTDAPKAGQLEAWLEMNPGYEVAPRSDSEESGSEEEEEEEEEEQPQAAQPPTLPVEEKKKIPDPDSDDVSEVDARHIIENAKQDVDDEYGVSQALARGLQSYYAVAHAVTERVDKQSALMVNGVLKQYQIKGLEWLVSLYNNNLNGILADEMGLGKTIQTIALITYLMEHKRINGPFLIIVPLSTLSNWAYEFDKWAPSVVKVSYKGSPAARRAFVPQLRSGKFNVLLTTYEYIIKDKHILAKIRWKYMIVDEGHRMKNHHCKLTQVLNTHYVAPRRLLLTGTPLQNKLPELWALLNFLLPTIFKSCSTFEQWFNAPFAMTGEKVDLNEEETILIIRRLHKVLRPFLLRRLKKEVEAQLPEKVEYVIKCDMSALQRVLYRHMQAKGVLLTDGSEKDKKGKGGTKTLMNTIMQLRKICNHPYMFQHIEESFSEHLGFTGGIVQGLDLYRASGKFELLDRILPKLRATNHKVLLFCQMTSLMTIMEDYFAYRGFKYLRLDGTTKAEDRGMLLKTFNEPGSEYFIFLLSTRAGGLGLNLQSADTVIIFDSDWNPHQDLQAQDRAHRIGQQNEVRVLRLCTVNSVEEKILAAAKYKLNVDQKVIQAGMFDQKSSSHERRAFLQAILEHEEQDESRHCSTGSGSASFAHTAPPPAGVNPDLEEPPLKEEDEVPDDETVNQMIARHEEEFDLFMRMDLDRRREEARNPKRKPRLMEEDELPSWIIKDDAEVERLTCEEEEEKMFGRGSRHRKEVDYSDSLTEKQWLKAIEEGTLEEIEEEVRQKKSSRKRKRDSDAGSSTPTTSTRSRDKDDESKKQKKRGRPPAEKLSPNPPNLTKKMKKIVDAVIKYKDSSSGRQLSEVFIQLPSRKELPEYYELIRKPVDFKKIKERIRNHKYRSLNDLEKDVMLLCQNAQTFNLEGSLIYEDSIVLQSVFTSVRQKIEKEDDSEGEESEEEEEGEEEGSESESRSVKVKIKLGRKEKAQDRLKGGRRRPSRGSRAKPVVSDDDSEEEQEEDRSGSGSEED", "experiment": "Binding affinity to human partial length SMARCA4 (A1448 to S1575 residues) expressed in bacterial expression system at 1 uM by BROMOscan assay", "procedure,_shortened": "(§1)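 BROMOscan bromodomain cross-screen run by an outside service, compound at 1 µM against 32 recombinant bromodomains. Binding given as percent of control.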"}, "[6]": {"target": "Insulin receptor-related protein (Homo sapiens) (UniProt P14616)", "sequence (P14616 27-742 limits assumed)": "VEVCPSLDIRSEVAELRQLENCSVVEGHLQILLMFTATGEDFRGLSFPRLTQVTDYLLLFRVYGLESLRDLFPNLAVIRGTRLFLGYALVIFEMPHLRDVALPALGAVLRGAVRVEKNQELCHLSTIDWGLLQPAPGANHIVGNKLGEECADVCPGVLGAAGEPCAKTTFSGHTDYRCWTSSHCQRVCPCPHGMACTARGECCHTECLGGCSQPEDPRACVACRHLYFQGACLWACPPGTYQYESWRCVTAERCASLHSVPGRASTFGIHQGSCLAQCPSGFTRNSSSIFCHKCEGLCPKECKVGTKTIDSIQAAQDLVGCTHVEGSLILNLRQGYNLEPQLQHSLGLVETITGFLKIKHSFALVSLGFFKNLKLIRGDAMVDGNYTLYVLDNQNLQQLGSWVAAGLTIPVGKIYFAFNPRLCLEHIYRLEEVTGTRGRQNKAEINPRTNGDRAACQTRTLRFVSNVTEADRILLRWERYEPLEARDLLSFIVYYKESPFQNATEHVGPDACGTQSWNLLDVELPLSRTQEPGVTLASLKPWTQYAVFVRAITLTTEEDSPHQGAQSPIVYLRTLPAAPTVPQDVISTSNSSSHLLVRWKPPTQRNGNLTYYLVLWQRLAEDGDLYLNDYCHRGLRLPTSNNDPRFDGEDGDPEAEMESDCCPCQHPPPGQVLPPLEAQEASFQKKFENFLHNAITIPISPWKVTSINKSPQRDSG", "sequence (P14616 747-1297 limits assumed)": "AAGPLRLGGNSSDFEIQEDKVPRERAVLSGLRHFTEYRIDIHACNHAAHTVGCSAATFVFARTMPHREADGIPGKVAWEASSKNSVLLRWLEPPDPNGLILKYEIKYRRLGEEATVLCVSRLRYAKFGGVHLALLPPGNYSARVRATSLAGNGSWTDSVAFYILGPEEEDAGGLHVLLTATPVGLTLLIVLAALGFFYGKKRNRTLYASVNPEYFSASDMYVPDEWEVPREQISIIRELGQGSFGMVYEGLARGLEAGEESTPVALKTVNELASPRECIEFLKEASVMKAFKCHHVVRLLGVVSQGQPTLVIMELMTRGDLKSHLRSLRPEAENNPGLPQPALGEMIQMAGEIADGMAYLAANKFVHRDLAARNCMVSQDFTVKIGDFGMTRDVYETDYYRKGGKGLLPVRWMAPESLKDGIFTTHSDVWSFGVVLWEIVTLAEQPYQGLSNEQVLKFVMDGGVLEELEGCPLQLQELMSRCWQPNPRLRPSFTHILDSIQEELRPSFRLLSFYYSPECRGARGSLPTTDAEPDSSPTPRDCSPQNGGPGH", "experiment": "Inhibition of recombinant human IRR (943 to 1266 residues) at 10 uM using myelin basic protein as substrate measured after 40 mins in presence of [gamma33P]ATP by scintillation counting method"}, "Homo sapiens [7]": {"species": "Homo sapiens", "experiment": "Inhibition of human Ros V2262A mutant (1883 to end residues) using KKKSPGEYVNIEFG as substrate measured after 40 mins in presence of [gamma33P]ATP by scintillation counting method", "procedure,_shortened": "(§2)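 Kinase panel of 422 kinases screened by Eurofins KinaseProfiler at a single test-compound concentration of 10 µM.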"}, "[8]": {"target": "Vascular endothelial growth factor receptor 1 (Homo sapiens) (UniProt P17948)", "experiment": "Inhibition of recombinant human Flt1 (783 to end residues) at 10 uM using KKKSPGEYVNIEFG as substrate measured after 40 mins in presence of [gamma33P]ATP by scintillation counting method"}, "[9]": {"target": "Serine/threonine-protein kinase 16 (Homo sapiens) (UniProt O75716)", "experiment": "Inhibition of human STK16 at 10 uM by radiometric method", "procedure,_shortened": "as §2"}, "Homo sapiens [10]": {"species": "Homo sapiens", "experiment": "Inhibition of recombinant human Mer H628Q/R794A mutant (557 to 882 residues) at 10 uM using GGMEDIYFEFMGGKKK as substrate measured after 40 mins in presence of [gamma33P]ATP by scintillation counting method"}, "[11]": {"target": "Serine/threonine-protein kinase Nek2 (Homo sapiens) (UniProt P51955)", "experiment": "Inhibition of recombinant full-length human NEK2 at 10 uM using myelin basic protein as substrate measured after 40 mins in presence of [gamma33P]ATP by scintillation counting method"}, "[12]": {"target": "Mitogen-activated protein kinase 11 (Homo sapiens) (UniProt Q15759)", "experiment": "Inhibition of recombinant full-length human SAPK2b at 10 uM using myelin basic protein as substrate measured after 40 mins in presence of [gamma33P]ATP by scintillation counting method"}, "[13]": {"experiment": "Tmax in Sprague-Dawley rat at 10 mg/kg, po administered via gavage by LC-MS/MS analysis", "type": "ADME, organism-based", "conditions": "in vivo"}, "[14]": {"target": "Maternal embryonic leucine zipper kinase (Homo sapiens) (UniProt Q14680)", "experiment": "Inhibition of recombinant human MELK (1 to 340 residues) at 10 uM using KKLNRTLSFAEPG as substrate measured after 40 mins in presence of [gamma33P]ATP by scintillation counting method"}, "[15]": {"test_system": "RAC-gamma serine/threonine-protein kinase (Homo sapiens), Q9Y243 [S472D]", "experiment": "Inhibition of recombinant full-length human PKBgamma S472D mutant (117 to end residues) at 10 uM using GRPRTSSFAEGKK as substrate measured after 40 mins in presence of [gamma33P]ATP by scintillation counting method"}, "[16]": {"target": "Casein kinase II subunit alpha' (CK2alpha2, Homo sapiens) (UniProt P19784)", "sequence (P19784 whole entry, looked up)": "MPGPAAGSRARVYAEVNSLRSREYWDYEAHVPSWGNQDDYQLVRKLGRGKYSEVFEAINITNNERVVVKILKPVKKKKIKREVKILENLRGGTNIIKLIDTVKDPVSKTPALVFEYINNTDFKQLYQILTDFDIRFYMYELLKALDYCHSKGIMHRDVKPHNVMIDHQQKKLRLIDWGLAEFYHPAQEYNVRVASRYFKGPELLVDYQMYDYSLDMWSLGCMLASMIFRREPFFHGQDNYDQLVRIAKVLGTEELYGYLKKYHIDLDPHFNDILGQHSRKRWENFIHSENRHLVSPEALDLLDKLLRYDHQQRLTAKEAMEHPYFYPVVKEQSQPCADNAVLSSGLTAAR", "experiment": "Inhibition of recombinant full length human CK2alpha2 at 10 uM using RRRDDDSDDD as substrate measured after 40 mins in presence of [gamma33P]ATP by scintillation counting method"}, "[17]": {"target": "CDK7/Cyclin H/MNAT1 (Homo sapiens) (UniProt P51946+P50613+P51948)", "experiment": "Inhibition of recombinant full length human CDK7/cyclin H/MAT1 at 10 uM using peptide substrate measured after 40 mins in presence of [gamma33P]ATP by scintillation counting method", "type": "protein-complex assay"}, "[18]": {"target": "Serine/threonine-protein kinase 10 (Homo sapiens) (UniProt O94804)", "sequence (O94804 whole entry, looked up, the tested form may be a part)": "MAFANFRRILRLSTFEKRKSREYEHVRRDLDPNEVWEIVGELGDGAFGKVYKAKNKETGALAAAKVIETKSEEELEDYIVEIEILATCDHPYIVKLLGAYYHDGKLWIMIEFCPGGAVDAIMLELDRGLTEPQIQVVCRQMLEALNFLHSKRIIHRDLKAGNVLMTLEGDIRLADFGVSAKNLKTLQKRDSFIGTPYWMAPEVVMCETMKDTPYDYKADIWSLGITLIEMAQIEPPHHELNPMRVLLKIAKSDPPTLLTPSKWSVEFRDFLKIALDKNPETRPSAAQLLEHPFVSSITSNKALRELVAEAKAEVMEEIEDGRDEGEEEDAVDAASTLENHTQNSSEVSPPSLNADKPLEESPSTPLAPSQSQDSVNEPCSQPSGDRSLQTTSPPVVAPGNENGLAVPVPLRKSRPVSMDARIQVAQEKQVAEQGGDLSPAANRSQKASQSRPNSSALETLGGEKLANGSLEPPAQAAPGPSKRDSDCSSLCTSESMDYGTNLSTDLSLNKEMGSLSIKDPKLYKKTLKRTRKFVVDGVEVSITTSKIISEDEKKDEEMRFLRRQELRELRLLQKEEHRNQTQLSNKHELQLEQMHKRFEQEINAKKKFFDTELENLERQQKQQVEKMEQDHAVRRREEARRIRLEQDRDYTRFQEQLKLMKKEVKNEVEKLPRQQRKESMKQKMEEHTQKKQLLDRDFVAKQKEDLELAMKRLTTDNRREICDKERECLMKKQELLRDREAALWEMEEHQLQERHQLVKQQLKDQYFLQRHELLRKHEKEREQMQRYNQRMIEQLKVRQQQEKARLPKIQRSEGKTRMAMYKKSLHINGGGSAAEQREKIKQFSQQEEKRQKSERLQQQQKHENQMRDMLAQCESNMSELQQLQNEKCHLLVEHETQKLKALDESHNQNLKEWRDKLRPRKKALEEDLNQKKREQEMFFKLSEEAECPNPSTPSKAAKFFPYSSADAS", "experiment": "Inhibition of recombinant human LOK (1 to 348 residues) at 10 uM using RLGRDKYKTLRQIRQ as substrate measured after 40 mins in presence of [gamma33P]ATP by scintillation counting method"}, "[19]": {"target": "Histone acetyltransferase KAT2B (Homo sapiens, UniProt Q92831)", "experiment": "Binding affinity to human partial length PCAF (G715 to D831 residues) expressed in bacterial expression system at 1 uM by BROMOscan assay", "procedure,_shortened": "as §1"}, "[20]": {"target": "Transcription initiation factor TFIID subunit 1-like (Homo sapiens) (UniProt Q8IZX4)", "experiment": "Inhibition of human TAF1L (1428 to end residues) using RRRFRPASPLRGPPK as substrate measured after 120 mins in presence of [gamma33P]ATP by scintillation counting method"}, "[21]": {"test_system": "Dual specificity protein kinase TTK (Homo sapiens), P33981 [S389A]", "sequence (P33981 whole entry S389A)": "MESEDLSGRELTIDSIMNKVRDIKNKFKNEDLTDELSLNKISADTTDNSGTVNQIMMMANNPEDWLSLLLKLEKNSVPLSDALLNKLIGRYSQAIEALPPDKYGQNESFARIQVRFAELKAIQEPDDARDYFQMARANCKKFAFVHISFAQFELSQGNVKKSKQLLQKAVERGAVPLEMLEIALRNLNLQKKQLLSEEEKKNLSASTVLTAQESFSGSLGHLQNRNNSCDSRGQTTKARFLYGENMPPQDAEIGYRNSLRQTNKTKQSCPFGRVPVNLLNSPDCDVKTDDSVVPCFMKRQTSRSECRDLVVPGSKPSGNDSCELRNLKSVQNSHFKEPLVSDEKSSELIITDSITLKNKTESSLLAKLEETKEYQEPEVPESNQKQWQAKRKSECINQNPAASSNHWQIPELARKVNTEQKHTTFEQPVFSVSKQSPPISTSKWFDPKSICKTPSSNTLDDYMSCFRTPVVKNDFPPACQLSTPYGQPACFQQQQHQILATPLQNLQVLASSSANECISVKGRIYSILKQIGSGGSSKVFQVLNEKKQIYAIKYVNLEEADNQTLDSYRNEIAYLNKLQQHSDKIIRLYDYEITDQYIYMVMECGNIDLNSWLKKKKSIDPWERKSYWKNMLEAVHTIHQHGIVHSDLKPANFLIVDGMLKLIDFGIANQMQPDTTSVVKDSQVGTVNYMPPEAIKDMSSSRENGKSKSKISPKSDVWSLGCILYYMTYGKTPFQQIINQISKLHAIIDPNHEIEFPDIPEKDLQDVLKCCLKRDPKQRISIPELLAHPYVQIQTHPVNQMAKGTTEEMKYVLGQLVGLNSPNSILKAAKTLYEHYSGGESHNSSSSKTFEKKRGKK", "experiment": "Inhibition of recombinant full-length human TTK S389A mutant at 10 uM using MBP as substrate measured after 40 mins in presence of [gamma33P]ATP by scintillation counting method"}, "[22]": {"target": "Nucleosome-remodeling factor subunit BPTF (Homo sapiens, UniProt Q12830)", "experiment": "Binding affinity to human N-terminal His-tagged FALZ assessed as change in melting temperature at 10 uM by SYPRO orange dye-based fluorescence assay", "procedure,_shortened": "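Thermal shift with His-tagged human bromodomain at 2 μM final in 10 mM HEPES pH 7.5, 500 mM NaCl. Compound at 10 μM final with 0.1% DMSO; SYPRO Orange at 1:1000. Equilibrated 3 min at 25 °C, then heated from 25 to 95 °C at 1 °C/min. Melting temperature shift taken from fluorescence; at least duplicate.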"}, "[23]": {"target": "Serine/threonine-protein kinase 38-like (Homo sapiens) (UniProt Q9Y2H1)", "experiment": "Inhibition of recombinant human NDR2 (83 to end residues) at 10 uM using RSRSRSRSRSRSRSR as substrate measured after 40 mins in presence of [gamma33P]ATP by scintillation counting method"}}, "note": "Calls of active or inactive are those of the source. The rule behind the calls is not given here."}
{"smiles": "CN1C[C@H](Nc2nc3cc[nH]c3c(=O)n2C)C[C@H](c2ccc3c(c2)OCCO3)C1", "values": [{"measurement": "inhibition", "setting": "[1]", "result": "inactive"}, {"measurement": "inhibition", "setting": "[2]", "result": "inactive"}, {"measurement": "inhibition", "setting": "[3]", "result": "inactive"}, {"measurement": "inhibition", "setting": "[4]", "result": "inactive"}, {"measurement": "Activity", "setting": "[5]", "result": "inactive"}, {"measurement": "inhibition", "setting": "[6]", "result": "inactive"}, {"measurement": "inhibition", "setting": "Homo sapiens [7]", "result": "inactive"}, {"measurement": "inhibition", "setting": "[8]", "result": "inactive"}, {"measurement": "inhibition", "setting": "[9]", "result": "inactive"}, {"measurement": "inhibition", "setting": "Homo sapiens [10]", "result": "inactive"}, {"measurement": "inhibition", "setting": "[11]", "result": "inactive"}, {"measurement": "inhibition", "setting": "[12]", "result": "inactive"}, {"measurement": "Tmax", "setting": "[13]", "result": 40.2, "unit": "min"}, {"measurement": "inhibition", "setting": "[14]", "result": "inactive"}, {"measurement": "inhibition", "setting": "[15]", "result": "inactive"}, {"measurement": "inhibition", "setting": "[16]", "result": "inactive"}, {"measurement": "inhibition", "setting": "[17]", "result": "inactive"}, {"measurement": "inhibition", "setting": "[18]", "result": "inactive"}, {"measurement": "Activity", "setting": "[19]", "result": "Active"}, {"measurement": "inhibition", "setting": "[20]", "result": "inactive"}, {"measurement": "inhibition", "setting": "[21]", "result": "inactive"}, {"measurement": "ΔTm", "setting": "[22]", "result": 5.3, "unit": "°C"}, {"measurement": "inhibition", "setting": "[23]", "result": "inactive"}]}
